This is a sample that favours compounds with a hit; in the whole collection about 2.5% have one here.
ABHD5 PLIN5 PPI: inhibitors of human ABHD5-perilipin-5 interaction; inhibition, % at 4 µM; Split G. princeps luciferase complementation, luminescence, 4 h; Q00G26+Q8WTS1; actives 0.78% (n = 360,000); AID 602281;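 active = inhibition above the mean inhibition across every tested compound plus 3 SD, cut at about 22% in these data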
Target sequence (Q00G26 whole entry, looked up): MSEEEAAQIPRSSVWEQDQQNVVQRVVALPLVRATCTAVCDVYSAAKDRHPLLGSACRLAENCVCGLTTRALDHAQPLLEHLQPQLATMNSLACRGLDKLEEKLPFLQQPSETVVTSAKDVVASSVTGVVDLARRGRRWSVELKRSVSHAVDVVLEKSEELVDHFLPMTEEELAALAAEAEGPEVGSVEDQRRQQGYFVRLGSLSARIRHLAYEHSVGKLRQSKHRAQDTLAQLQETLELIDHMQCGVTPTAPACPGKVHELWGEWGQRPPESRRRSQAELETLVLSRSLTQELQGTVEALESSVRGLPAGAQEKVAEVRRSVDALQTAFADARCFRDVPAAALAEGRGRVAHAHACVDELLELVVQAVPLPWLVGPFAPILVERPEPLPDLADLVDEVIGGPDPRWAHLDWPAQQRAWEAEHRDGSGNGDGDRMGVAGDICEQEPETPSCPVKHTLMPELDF
Target sequence (Q8WTS1 whole entry, looked up): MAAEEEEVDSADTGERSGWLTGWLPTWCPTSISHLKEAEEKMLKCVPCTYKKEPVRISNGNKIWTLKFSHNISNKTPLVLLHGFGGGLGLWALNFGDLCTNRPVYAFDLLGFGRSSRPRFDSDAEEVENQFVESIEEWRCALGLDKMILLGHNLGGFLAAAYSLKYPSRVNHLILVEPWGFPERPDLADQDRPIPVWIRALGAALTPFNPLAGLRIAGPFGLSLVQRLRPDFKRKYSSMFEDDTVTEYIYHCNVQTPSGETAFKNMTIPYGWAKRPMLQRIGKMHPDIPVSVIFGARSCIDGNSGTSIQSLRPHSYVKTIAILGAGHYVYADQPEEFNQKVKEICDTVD
Arrestin-AP2 inh: inhibitors of human beta-arrestin and AP2 interaction. FITC-arrestin peptide / GST-AP2 beads, flow cytometry; AP2 beta2 appendage carries R879A mutation. inhibition, % at 10 µM. actives 0.31% (n = 340,000);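 active = inhibition above a set limit, near 3 SD of compounds lacking own fluorescence, cut at about 54% in these data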
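Material – AP2 appendage R879A on GSH beads · Buffer or medium – PBS with 0.05% Tween 20 and 0.1% BSA · Probe or stimulus – fluorescein-tagged arrestin peptide at 50 nM final · Incubation – compound with beads 12 min RT, then probe 1 h RT · Detection – high-throughput flow cytometry of beads, ex 488, em 535 nm · Evaluation – percent response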
Beta2AR agonist: agonists of human beta-2 adrenergic receptor inducing internalization. P07550. actives 0.43% (n = 340,000). AID 504454. response, % (test concentration not listed). Am2.2-beta2AR cells, FAP receptor internalization, flow cytometry;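 active = response above a set limit, near 3 SD of response in nonfluorescent compounds, cut at about 42% in these data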
Rin1-Abl PPI inh: human Rin1-Abl interaction inhibition; inhibition, % at 7.35 µM; TR-FRET Rin1/Abl binding, biochemical; actives 0.4% (n = 360,000); P00519+Q13671; AID 588664; in the data active = inhibition above about 5%, passing the limit was not always enough
UHRF1 MBD2 ctr: UHRF1 methyl-DNA binding inhibition; actives 0.75% (n = 370,000); inhibition, % at 4.4 µM; UHRF1 binding to methylated oligo, TR-FRET; Q96T88;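 also: UHRF1 SRA domain binding a hemimethylated CpG hairpin DNA probe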
MBD2 DNA inh: blocks human MBD2 binding to methylated DNA; TR-FRET, MBD2 binding to methylated oligonucleotide; inhibition, % at 4.4 µM; actives 0.31% (n = 370,000); AID 686964; in the data active = inhibition above about 13%
ABHD5 PLIN5 conf: ABHD5-PLIN5 interaction inhibition, confirmed | shares compounds with ABHD5 PLIN5 PPI | AID 651612 | actives 67% (n = 2,200) | biochemical ABHD5-PLIN5 interaction, luminescence | inhibition, % at 4 µM; in the data active = inhibition above about 23%
HNF4 counter: active in HNF4 split-luciferase counter-screen for ABHD5-PLIN5 inhibitors. shares compounds with ABHD5 PLIN5 PPI. HNF4 dimerization, luminescence, biochemical. inhibition, % at 4 µM. actives 77% (n = 2,200). AID 651674;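 active = mean inhibition across replicate wells exceeding the computed hit threshold, cut at about 13% in these data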;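 also: light from luciferase halves that rejoin when HNF4 fusion proteins dimerize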
UHRF1 DNA bind: UHRF1 methyl-oligo binding inhibition as MBD2 counter-screen; shares compounds with MBD2 DNA inh; inhibition, % at 4.4 µM; UHRF1 binding to methylated oligonucleotide, TR-FRET; AID 720530; actives 25% (n = 1,000);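 also: UHRF1 SRA domain binding a labeled hemimethylated CpG hairpin DNA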
MBD2 confirm: MBD2-DBD methyl-DNA binding inhibition, TR-FRET confirmation; actives 26% (n = 1,000); shares compounds with MBD2 DNA inh; inhibition, % at 4.4 µM; TR-FRET MBD2-DBD binding to methylated oligonucleotide; in the data active = inhibition above about 14%
Hits are given with their value; - = inactive; . = no result shown. Rule as the data show it, unless noted: active = inhibition above about 21%; inactive = the rest.

SMILES	ABHD5 PLIN5 PPI	Arrestin-AP2 inh	Beta2AR agonist	Rin1-Abl PPI inh	UHRF1 MBD2 ctr	MBD2 DNA inh	UHRF1 DNA bind	MBD2 confirm	others
CNc1ncnc(Sc2nc(N)nc3nc[nH]c23)c1[N+](=O)[O-]	-	-	-	-	-	-	.	.
CC1=NN(c2ccc(F)cc2)C(=O)C1C(c1cccc(O)c1)c1c(C)[nH]n(-c2ccc(F)cc2)c1=O (stereo not drawn)	-	-	-	-	-	19	-	-
COc1ccccc1-c1cc(C(F)(F)F)nc(S(=O)(=O)CCCC(=O)O)n1	-	-	-	-	-	-	.	.
O=C(NC1CCCCN(Cc2ccc(Cl)cc2)C1=O)c1ccc(F)c(F)c1 (stereo not drawn)	.	.	.	.	-	-	.	.
COc1cc(N(C)C)ccc1C=c1c2ccccc2n2c1cc(-c1ccccc1)[n+]2C	24.4	-	-	-	43.2	26.6	62.1	57.6	ABHD5 PLIN5 conf=-;HNF4 counter=26.2
COc1ccc(Cn2c(SCc3ccc(C)cc3)nc3cc(OC)c(OC)cc3c2=N)cc1Cl	-	-	.	-	-	-	.	.
COc1ccc(S[C@]2(C(=O)NC3CC3)CC(=O)N[C@@H]2c2ccc(OC)cc2)cc1	.	.	.	.	-	-	.	.
CN(C)c1ccc2cc(S(=O)(=O)O)cc(O)c2c1	26.5	-	-	-	83.3	45.2	28.5	-	ABHD5 PLIN5 conf=-;HNF4 counter=12.7
C[C@H]1[C@@H](OC(=O)Nc2ccc(C#N)cc2)CC[C@@]23CCCN2C(=O)CCC[C@@H]13	.	.	.	.	-	-	.	.
CC(=O)OC[C@H]1O[C@@H](n2ncc(=O)[nH]c2=O)[C@H](OC(C)=O)[C@@H]1OC(C)=O	-	.	.	-	.	.	.	.
CC1CN(Cc2c(O)ccc3c2oc(=O)c2ccccc23)CC(C)O1 (stereo not drawn)	48.6	-	-	-	-	15.8	-	-	ABHD5 PLIN5 conf=71.6;HNF4 counter=44.2
Oc1cccc(CN2CCOCC2)c1O	-	-	-	13	85	45	-	-
CCN(CC)CCCNc1nc2cc(OC)c(OC)cc2c2nc(-c3cccnc3)nn12	-	-	-	-	68.2	69.1	81.2	77.9
NC1=NC(=O)/C(=C\c2ccco2)S1	-	-	-	-	68	24	47	24
COc1cc2nc(NCCCN3CCN(C)CC3)n3nc(-c4ccccc4)nc3c2cc1OC	-	-	-	-	49.5	47.8	41.0	42.5
O=C([C@@H]1C[C@H]1c1ccccc1)N1CC[C@H]2[C@H](CCCN2Cc2ccccc2)C1	.	.	.	.	-	-	.	.
Cc1cccc(-c2cccc3c4c([nH]c23)[C@@H]2C[C@H](N(C)C(=O)Nc3ccccc3)[C@H]([C@H](C)O)C(=O)N2CC4)c1	.	.	.	.	-	-	.	.
C=C(C)Cn1c(COc2ccccc2)nnc1SCC(=O)O	-	-	-	-	-	15	-	-
C=CCn1c(SCC(=O)OC(C)C)nnc1-c1ccc(C)cc1	.	.	.	.	-	14	-	-
O=C(NCc1ccccn1)c1c(-c2ccccc2)sc2ccccc12	-	-	-	-	22	16	-	-
CCN(C[C@H]1N[C@@](C)(C(=O)OC)[C@H]2C(=O)N(C)C(=O)[C@@H]12)C(=O)Nc1ccc(C(F)(F)F)cc1	-	-	-	-	22	15	-	-
O=C(O)c1cc(O)c2c(c1)[C@H]([C@H]1c3cc(C(=O)O)cc(O)c3C(=O)c3c(O[C@@H]4O[C@H](CO)[C@@H](O)[C@H](O)[C@H]4O)cccc31)c1cccc(OC3O[C@H](CO)[C@@H](O)[C@H](O)[C@H]3O)c1C2=O (stereo partly drawn)	-	-	-	-	73	33	90	94
CC(C(=O)Nc1cccnc1)C1Sc2ccccc2NC1=O (stereo not drawn)	-	-	-	-	-	77.6	-	-
COc1ccc2c(c1)c(=O)oc1cc(OCC(=O)N3CCC(C)CC3)ccc12	-	-	-	-	.	.	.	.
Cc1cc(N2CCC[C@@H]2C)nc2ccccc12	.	.	.	.	-	-	.	.
SMILES	ABHD5 PLIN5 PPI	Arrestin-AP2 inh	Beta2AR agonist	Rin1-Abl PPI inh	UHRF1 MBD2 ctr	MBD2 DNA inh	UHRF1 DNA bind	MBD2 confirm	others
CCN(CC)c1ccc(NC(=O)CCS(=O)(=O)c2ccc(Br)cc2)c(C)c1	-	-	-	-	54.1	25.4	63.2	30.0
CCS(=O)(=O)Nc1ccc2c(c1)C(=O)N(C)[C@@H]1CC[C@H](CC(=O)OC)O[C@H]1CO2	.	.	.	.	-	-	.	.
O=C(O)c1cc(-c2ccc(/C=C3\NC(=O)N(c4ccccc4)C3=O)o2)ccc1Cl	-	-	-	-	-	-	.	.
COc1ccccc1NS(=O)(=O)/C=C/c1ccccc1	-	-	-	-	-	14	-	-
O=C(CN1CCCc2ccccc21)NCc1ccccc1F	.	.	.	.	-	-	.	.
O=C(OCC1OC(n2ncc(=O)[nH]c2=O)C(OC(=O)c2ccccc2)C1OC(=O)c1ccccc1)c1ccccc1 (stereo not drawn)	-	-	-	-	-	28.2	-	-
O=C(c1cc(COc2ccc(F)cc2F)on1)N1CCCC(c2ccccc2)C1 (stereo not drawn)	-	-	-	-	25	15	-	-
O=C(CSc1nc2ccccc2[nH]1)NN=Cc1c(F)cccc1Cl	.	.	.	.	-	-	.	.
COc1cc2c(cc1NC(=O)COC(=O)[C@@H](NS(=O)(=O)c1ccccc1)C(C)C)oc1ccccc12	-	-	-	-	-	-	.	.
O=C1CCC[C@H]2Cc3nc4cccc(Cl)c4cc3C[C@]23CCCN13	.	.	.	.	-	-	.	.
COc1ccc(-c2cc(=O)n(CCC#N)[nH]2)cc1	25.6	-	-	-	-	17.8	-	-	ABHD5 PLIN5 conf=-;HNF4 counter=-
OCCCNCc1cccc2ccccc12	-	-	-	-	-	15	-	19
COc1ccc(Cn2cc(COC(=O)N3CCCC3)nn2)cc1	.	.	.	.	-	-	.	.
CSc1nnc(-c2ccccc2)n1N	-	-	-	-	-	-	.	.
Nn1c(-c2ccc(O)cc2)nnc1-c1ccc(O)cc1	-	-	-	-	-	23	-	-
CC(C)(C)c1ccc(S(=O)(=O)N2CCCC(C(=O)NCc3ccco3)C2)cc1 (stereo not drawn)	.	.	.	.	-	-	.	.
CC(=O)c1cc(-c2cc(C(F)(F)F)cc(C(F)(F)F)c2)c(=O)n2c1CCC2	.	.	.	.	-	-	.	.
